Data on 2 compounds can be found in ChEMBL document CHEMBL3525967, “In vitro glucuronidation of the antibacterial triclocarban and its oxidative metabolites” (Drug Metab Dispos, 2012).

Series [1] in a line: (§1) Drug metabolism in human liver microsomes after 30 mins by LC-ESI-MS analysis. The settings on record: liver microsomes. It counts as ADME. Put shortly: (§2)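 2'-OH-TCC at 0.2, 0.5, 1, 2, 3, 5, 10 and 50 µM incubated with liver microsomes (alamethicin, MgCl2, saccharolactone, UDPGA; 37 °C), sampled at 5, 10, 15 and 30 min. Samples ≥5 µM diluted 1:9 in ACN; LC-ESI-MS. KM and vmax fitted from rate vs concentration; intrinsic clearance derived from these; mean and SD of three.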

The subject of series [2] is Liver microsome. The description is as §1. The class given is ADME. The settings on record: microsomes, 0.5 h. Put shortly:
as §2

Series [3] has as its system Liver microsome. Put plainly: Drug metabolism in human liver microsomes assessed as N'-glucuronide-triclocarban formation incubated for 5 mins prior to UDPGA addition measured after 5 to 30 mins by LC-UV analysis. The class given is ADME. In outline: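 Pooled human kidney or liver microsomes (liver: 25 mixed-gender donors), 5 µg protein, in 200 µL 100 mM potassium phosphate pH 7.4. Alamethicin pre-treated on ice 15 min. Final 10 µM TCC (2% DMSO), with 10 mM MgCl2 and 10 mM saccharolactone, preincubated 5 min at 37 °C. Started with UDPGA (20 mM stock). Sampled at 5, 10, 15 and 30 min into ACN containing 1 µM DCC internal standard.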
In general terms: Liver microsomes are vesicles of endoplasmic reticulum, rich in cytochrome P450 enzymes.

The nature of series [4]: Drug excretion in Sprague-Dawley rat urine assessed as 6-O-glucuronide-triclocarban formation at 1 mg/kg, po by LC-MS analysis. It counts as ADME, organism-based. The settings on record: in vivo. Details: dose 1 mg/kg, route oral.
Series [5] is described as follows: Drug metabolism in human intestine microsomes assessed as N'-glucuronide-triclocarban formation incubated for 5 mins prior to UDPGA addition measured after 5 to 30 mins by LC-UV analysis. The class given is ADME. Put shortly:
(§3)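 Microsomes or UGT Supersomes (5 µg protein) were held 15 min on ice with alamethicin in 100 mM potassium phosphate pH 7.4. TCC was added at 10 µM (2% DMSO) with 10 mM MgCl2 and 10 mM saccharolactone, pre-warmed 5 min at 37 °C, then started with UDPGA. Samples at 5, 10, 15 and 30 min were quenched in ACN. Product was read by LC-UV at 265 nm; rate came from regression over time, three incubations.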

Series [6] has as its target T1, UDP-glucuronosyltransferase 1A6 (Homo sapiens, UniProt P19224).
T1 sequence (P19224 whole entry): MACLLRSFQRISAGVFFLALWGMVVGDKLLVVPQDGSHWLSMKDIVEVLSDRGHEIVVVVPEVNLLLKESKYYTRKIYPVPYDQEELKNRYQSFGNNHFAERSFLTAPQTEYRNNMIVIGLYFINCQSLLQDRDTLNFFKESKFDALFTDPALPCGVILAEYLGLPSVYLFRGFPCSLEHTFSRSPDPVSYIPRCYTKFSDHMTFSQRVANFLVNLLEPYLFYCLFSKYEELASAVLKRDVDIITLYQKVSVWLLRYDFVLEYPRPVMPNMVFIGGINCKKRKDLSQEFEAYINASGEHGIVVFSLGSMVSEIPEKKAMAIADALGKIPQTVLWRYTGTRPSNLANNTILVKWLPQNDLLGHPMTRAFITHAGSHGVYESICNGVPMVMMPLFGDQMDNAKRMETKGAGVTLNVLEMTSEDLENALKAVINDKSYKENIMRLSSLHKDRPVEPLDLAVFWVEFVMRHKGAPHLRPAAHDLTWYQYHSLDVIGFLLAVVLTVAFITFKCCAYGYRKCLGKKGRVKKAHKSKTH
Briefly: Drug metabolism assessed as human UGT1A6-mediated N-glucuronide-triclocarban formation expressed in baculovirus infected insect sf9 cells incubated for 5 mins prior to UDPGA addition measured after 5 to 30 mins by LC-UV analysis. The class given is ADME. Put shortly: as §3

Series [7] concerns the target T2, UDP-glucuronosyltransferase 2B7 (Homo sapiens, UniProt P16662).
T2 sequence (P16662 whole entry): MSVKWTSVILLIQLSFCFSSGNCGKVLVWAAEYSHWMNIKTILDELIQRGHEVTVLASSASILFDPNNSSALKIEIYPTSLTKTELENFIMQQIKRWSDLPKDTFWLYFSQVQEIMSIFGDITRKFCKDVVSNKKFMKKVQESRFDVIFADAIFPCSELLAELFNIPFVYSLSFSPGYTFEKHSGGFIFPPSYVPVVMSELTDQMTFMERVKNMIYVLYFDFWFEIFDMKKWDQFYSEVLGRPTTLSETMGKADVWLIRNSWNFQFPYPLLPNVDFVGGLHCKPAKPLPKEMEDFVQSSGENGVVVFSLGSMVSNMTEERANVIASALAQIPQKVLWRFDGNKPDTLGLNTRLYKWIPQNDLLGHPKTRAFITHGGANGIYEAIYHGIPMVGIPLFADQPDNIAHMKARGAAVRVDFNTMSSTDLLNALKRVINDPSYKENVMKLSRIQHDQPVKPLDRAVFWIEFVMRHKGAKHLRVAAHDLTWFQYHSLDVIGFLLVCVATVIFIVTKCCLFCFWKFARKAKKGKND
Briefly: Drug metabolism assessed as human UGT2B7-mediated N'-glucuronide-triclocarban formation expressed in baculovirus infected insect sf9 cells incubated for 5 mins prior to UDPGA addition measured after 5 to 30 mins by LC-UV analysis. The class given is ADME. In outline:
as §3

Series [8] deals with T3, UDP-glucuronosyltransferase 1A8 (Homo sapiens, UniProt Q9HAW9).
T3 sequence (Q9HAW9 whole entry): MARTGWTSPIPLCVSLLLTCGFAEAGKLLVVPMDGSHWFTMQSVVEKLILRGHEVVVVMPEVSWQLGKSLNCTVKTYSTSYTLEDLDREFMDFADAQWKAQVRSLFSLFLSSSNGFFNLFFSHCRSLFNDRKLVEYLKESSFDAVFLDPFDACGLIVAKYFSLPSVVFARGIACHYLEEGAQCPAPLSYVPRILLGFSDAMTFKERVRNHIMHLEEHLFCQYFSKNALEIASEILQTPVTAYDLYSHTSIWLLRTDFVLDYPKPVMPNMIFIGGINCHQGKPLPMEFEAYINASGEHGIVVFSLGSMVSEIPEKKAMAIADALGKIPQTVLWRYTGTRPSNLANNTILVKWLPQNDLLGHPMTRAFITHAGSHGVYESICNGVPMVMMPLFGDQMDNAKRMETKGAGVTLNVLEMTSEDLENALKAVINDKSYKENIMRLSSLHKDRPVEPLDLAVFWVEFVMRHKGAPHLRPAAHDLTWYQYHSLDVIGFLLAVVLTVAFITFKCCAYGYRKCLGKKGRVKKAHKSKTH
Put plainly: Drug metabolism assessed as human UGT1A8-mediated N-glucuronide-triclocarban formation expressed in baculovirus infected insect sf9 cells incubated for 5 mins prior to UDPGA addition measured after 5 to 30 mins by LC-UV analysis. The class given is ADME. In outline: as §3

Series [9] is described as follows: Drug excretion in Swiss webster mouse urine assessed as 6-O-glucuronide-triclocarban formation at 5 mg/kg, po by LC-MS analysis. Details: dose 5 mg/kg, route oral. Conditions: in vivo. It counts as ADME, organism-based. In outline:
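Mice were housed two per metabolic cage, with blank urine collected over the 24 h before dosing. TCC was given by oral gavage as a 1 mg/mL solution in 20/80 DMSO/PEG400 (v/v) at 5 mg/kg. Urine was collected at 0-24 h and 24-48 h and analysed by online LC-MS. Values are the mean of two independent experiments.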

For `O=C(Nc1ccc(Cl)c(Cl)c1)Nc1ccc(Cl)cc1O`, in series [1], the Michaelis constant (Km) (commonly the substrate concentration at which the rate is half of its maximum) at 0.5 h stood at 3.08 µM. Further, the maximal velocity (Vmax) (in general, the top rate of the reaction or transport when substrate is in excess) in the series with Liver microsome [2] was found to be 5.37 nmol/min/mg.

For the compound `O=C(Nc1ccc(Cl)cc1)Nc1ccc(Cl)c(Cl)c1` [TRICLOCARBAN], the Drug metabolism result (with Liver microsome [3]; in series [5]; in [6]; in series [7]; in series [8]) was “metabolite_not_detected” each time. Also, the Drug excretion result in [4] and in series [9] was “metabolite_detected” in each case.
